Each block holds one compound with its values, some of them ahead of it.
Experiments:
[1] = tested on: NRF2 downstream targets, NQO1 and HO-1; test: NQO1 and HO-1 protein levels in HEK293T and HCA7 cell lines; assay type: cell-based; details: 48 h
Outline: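 HEK293T, HCA7 and A549 cells were grown in DMEM with 10% FBS and pen/strep; BEAS-2B in LHC-9 with pen/strep; all at 37 °C, 10% CO₂. Cells were exposed to test compound for 48 h, lysed, run on 4–12% SDS-PAGE and transferred to nitrocellulose. Blocking was 5% skim milk for 1 h at RT. Probes were anti-KEAP1, CRBN, NQO1 or HO-1, with HRP anti-β-actin loading control and HRP secondaries. Blots represent 3 independent experiments.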

[2] = target: recombinant KEAP1-Kelch domain (Homo sapiens, UniProt Q14145); test: biochemical; assay type: binding; details: for reduction in KEAP1 binding affinity compared to inhibitor 2: HTRF biochemical assay
recombinant KEAP1-Kelch domain, sequence (Q14145 312-624): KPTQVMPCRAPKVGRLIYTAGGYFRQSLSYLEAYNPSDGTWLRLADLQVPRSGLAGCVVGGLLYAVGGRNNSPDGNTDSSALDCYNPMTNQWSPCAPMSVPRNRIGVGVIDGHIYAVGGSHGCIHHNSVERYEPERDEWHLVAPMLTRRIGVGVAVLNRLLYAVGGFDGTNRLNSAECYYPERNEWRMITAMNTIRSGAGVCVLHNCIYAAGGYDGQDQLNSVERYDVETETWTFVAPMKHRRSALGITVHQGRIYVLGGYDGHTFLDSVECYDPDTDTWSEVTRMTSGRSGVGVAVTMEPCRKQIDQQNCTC

KEAP1 in HEK293T cells = KEAP1 in HEK293T cells (Homo sapiens, UniProt Q14145); test: KEAP1 degradation in HEK293T cells; assay type: cell-based; details: HEK293T cells; for KEAP1 degradation efficiency: three lower concentrations, 5 and 24 h
KEAP1 in HEK293T cells, sequence (Q14145 whole entry): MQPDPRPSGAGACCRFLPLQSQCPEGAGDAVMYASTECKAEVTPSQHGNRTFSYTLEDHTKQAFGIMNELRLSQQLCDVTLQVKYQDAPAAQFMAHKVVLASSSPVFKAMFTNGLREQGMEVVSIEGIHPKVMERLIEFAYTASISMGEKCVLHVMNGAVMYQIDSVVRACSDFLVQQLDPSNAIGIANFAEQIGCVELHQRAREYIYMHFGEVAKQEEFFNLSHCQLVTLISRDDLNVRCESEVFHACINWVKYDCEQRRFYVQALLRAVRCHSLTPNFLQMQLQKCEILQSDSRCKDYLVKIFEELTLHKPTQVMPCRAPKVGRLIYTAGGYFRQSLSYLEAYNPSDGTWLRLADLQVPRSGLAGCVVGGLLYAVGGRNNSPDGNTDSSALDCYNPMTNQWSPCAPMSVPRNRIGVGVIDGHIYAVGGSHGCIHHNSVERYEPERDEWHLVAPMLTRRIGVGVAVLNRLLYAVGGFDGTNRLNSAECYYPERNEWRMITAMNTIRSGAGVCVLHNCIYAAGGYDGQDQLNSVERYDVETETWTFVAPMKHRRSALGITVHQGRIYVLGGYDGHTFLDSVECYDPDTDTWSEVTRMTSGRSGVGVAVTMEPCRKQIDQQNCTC

reduction in KEAP1 binding affinity compared to inhibitor 2 [2]: greater than 3 fold
SMILES: Cc1ccc(C(CC(=O)O)c2cc(OC(=O)CCCOc3cccc4c3C(=O)N(C3CCC(=O)NC3=O)C4=O)c3c(c2)nnn3C)cc1CN1C[C@@H](C)Oc2ccccc2S1(=O)=O (stereo partly drawn) [Compound 5, 3-(7-((4-((2-(2,6-Dioxopiperidin-3-yl)-1,3-dioxoisoindolin-4-yl)oxy)butanoyl)oxy)-1-methyl-1H-benzo[d][1,2,3]triazol-5-yl)-3-(4-methyl-3-(((R)-4-methyl-1,1-dioxido-3,4-dihydro-2H-benzo[b][1,4,5]oxathiazepin-2-yl)methyl)phenyl)propanoic acid]

IC50 [2]: 0.563 µM
reduction in KEAP1 binding affinity compared to inhibitor 2 [2]: greater than 3 fold
SMILES: Cc1ccc(C(CC(=O)O)c2cc(OCCOCCOCCNC(=O)COc3cccc4c3C(=O)N(C3CCC(=O)NC3=O)C4=O)c3c(c2)nnn3C)cc1CN1C[C@@H](C)Oc2ccccc2S1(=O)=O (stereo partly drawn) [Compound 12, 3-(7-(2-(2-(2-(2-((2-(2,6-Dioxopiperidin-3-yl)-1,3-dioxoisoindolin-4-yl)oxy)acetamido)ethoxy)ethoxy)ethoxy)-1-methyl-1H-benzo[d][1,2,3]triazol-5-yl)-3-(4-methyl-3-(((R)-4-methyl-1,1-dioxido-3,4-dihydro-2H-benzo[b][1,4,5]oxathiazepin-2-yl)methyl)phenyl)propanoic acid]

IC50 [2]: 0.147 µM
SMILES: Cc1ccc(C(CC(=O)O)c2cc(OCCNC(=O)COc3cccc4c3C(=O)N(C3CCC(=O)NC3=O)C4=O)c3c(c2)nnn3C)cc1CN1C[C@@H](C)Oc2ccccc2S1(=O)=O (stereo partly drawn) [Compound 6, 3-(7-(2-(2-((2-(2,6-Dioxopiperidin-3-yl)-1,3-dioxoisoindolin-4-yl)oxy)acetamido)ethoxy)-1-methyl-1H-benzo[d][1,2,3]triazol-5-yl)-3-(4-methyl-3-(((R)-4-methyl-1,1-dioxido-3,4-dihydro-2H-benzo[b][1,4,5]oxathiazepin-2-yl)methyl)phenyl)propanoic acid]

IC50 [2]: 0.143 µM
SMILES: Cc1ccc(C(CC(=O)O)c2cc(OCCCNC(=O)COc3cccc4c3C(=O)N(C3CCC(=O)NC3=O)C4=O)c3c(c2)nnn3C)cc1CN1C[C@@H](C)Oc2ccccc2S1(=O)=O (stereo partly drawn) [Compound 7, 3-(7-(3-(2-((2-(2,6-Dioxopiperidin-3-yl)-1,3-dioxoisoindolin-4-yl)oxy)acetamido)propoxy)-1-methyl-1H-benzo[d][1,2,3]triazol-5-yl)-3-(4-methyl-3-(((R)-4-methyl-1,1-dioxido-3,4-dihydro-2H-benzo[b][1,4,5]oxathiazepin-2-yl)methyl)phenyl)propanoic acid]

IC50 [2]: 0.12 µM
SMILES: Cc1ccc(C(CC(=O)O)c2cc(OCCOCCOCCNc3cccc4c3C(=O)N(C3CCC(=O)NC3=O)C4=O)c3c(c2)nnn3C)cc1CN1C[C@@H](C)Oc2ccccc2S1(=O)=O (stereo partly drawn) [Compound 11, 3-(7-(2-(2-(2-((2-(2,6-Dioxopiperidin-3-yl)-1,3-dioxoisoindolin-4-yl)amino)ethoxy)ethoxy)ethoxy)-1-methyl-1H-benzo[d][1,2,3]triazol-5-yl)-3-(4-methyl-3-(((R)-4-methyl-1,1-dioxido-3,4-dihydro-2H-benzo[b][1,4,5]oxathiazepin-2-yl)methyl)phenyl)propanoic acid]

IC50 [2]: 0.127 µM
KEAP1 degradation efficiency (KEAP1 in HEK293T cells): most efficient at degrading KEAP1
SMILES: Cc1ccc(C(CC(=O)O)c2cc(OCCCCCCNC(=O)COc3cccc4c3C(=O)N(C3CCC(=O)NC3=O)C4=O)c3c(c2)nnn3C)cc1CN1C[C@@H](C)Oc2ccccc2S1(=O)=O (stereo partly drawn) [Compound 10, 3-(7-((6-(2-((2-(2,6-Dioxopiperidin-3-yl)-1,3-dioxoisoindolin-4-yl)oxy)acetamido)hexyl)oxy)-1-methyl-1H-benzo[d][1,2,3]triazol-5-yl)-3-(4-methyl-3-(((R)-4-methyl-1,1-dioxido-3,4-dihydro-2H-benzo[b][1,4,5]oxathiazepin-2-yl)methyl)phenyl)propanoic acid]

IC50 [2]: 0.086 µM
SMILES: Cc1ccc(C(CC(=O)O)c2cc(OCCCCCNC(=O)COc3cccc4c3C(=O)N(C3CCC(=O)NC3=O)C4=O)c3c(c2)nnn3C)cc1CN1C[C@@H](C)Oc2ccccc2S1(=O)=O (stereo partly drawn) [Compound 9, 3-(7-((5-(2-((2-(2,6-Dioxopiperidin-3-yl)-1,3-dioxoisoindolin-4-yl)oxy)acetamido)pentyl)oxy)-1-methyl-1H-benzo[d][1,2,3]triazol-5-yl)-3-(4-methyl-3-(((R)-4-methyl-1,1-dioxido-3,4-dihydro-2H-benzo[b][1,4,5]oxathiazepin-2-yl)methyl)phenyl)propanoic acid]

Continued, compound first:

SMILES: Cc1ccc(C(CC(=O)O)c2cc(OCCCCCCCNc3cccc4c3C(=O)N(C3CCC(=O)N(C)C3=O)C4=O)c3c(c2)nnn3C)cc1CN1C[C@@H](C)Oc2ccccc2S1(=O)=O (stereo partly drawn) [Compound 15, 3-(4-Methyl-3-(((R)-4-methyl-1,1-dioxido-3,4-dihydro-2H-benzo[b][1,4,5]oxathiazepin-2-yl)methyl)phenyl)-3-(1-methyl-7-((7-((2-(1-methyl-2,6-dioxopiperidin-3-yl)-1,3-dioxoisoindolin-4-yl)amino)heptyl)oxy)-1H-benzo[d][1,2,3]triazol-5-yl)propanoic acid]
HO-1 protein expression [1]: but not HO-1
NQO1 protein expression [1]: upregulated

SMILES: Cc1ccc(C(CC(=O)O)c2cc(OCCCCNC(=O)COc3cccc4c3C(=O)N(C3CCC(=O)NC3=O)C4=O)c3c(c2)nnn3C)cc1CN1C[C@@H](C)Oc2ccccc2S1(=O)=O (stereo partly drawn) [Compound 8, 3-(7-(4-(2-((2-(2,6-Dioxopiperidin-3-yl)-1,3-dioxoisoindolin-4-yl)oxy)acetamido)butoxy)-1-methyl-1H-benzo[d][1,2,3]triazol-5-yl)-3-(4-methyl-3-(((R)-4-methyl-1,1-dioxido-3,4-dihydro-2H-benzo[b][1,4,5]oxathiazepin-2-yl)methyl)phenyl)propanoic acid]
IC50 [2]: 0.066 µM
KEAP1 degradation at longer time points (KEAP1 in HEK293T cells; 48 h and 72 h, comparison of 8 and 14): less effective at longer time points of 48 h and 72 h
KEAP1 degradation efficiency (KEAP1 in HEK293T cells): most efficient at degrading KEAP1

SMILES: Cc1ccc(C(CC(=O)O)c2cc(OCCNc3cccc4c3C(=O)N(C3CCC(=O)NC3=O)C4=O)c3c(c2)nnn3C)cc1CN1C[C@@H](C)Oc2ccccc2S1(=O)=O (stereo partly drawn) [Compound 3, 3-(7-(2-((2-(2,6-Dioxopiperidin-3-yl)-1,3-dioxoisoindolin-4-yl)amino)ethoxy)-1-methyl-1H-benzo[d][1,2,3]triazol-5-yl)-3-(4-methyl-3-(((R)-4-methyl-1,1-dioxido-3,4-dihydro-2H-benzo[b][1,4,5]oxathiazepin-2-yl)methyl)phenyl)propanoic acid]
IC50 [2]: 0.15 µM

SMILES: Cc1ccc(C(CC(=O)O)c2cc(OCCCNc3cccc4c3C(=O)N(C3CCC(=O)NC3=O)C4=O)c3c(c2)nnn3C)cc1CN1C[C@@H](C)Oc2ccccc2S1(=O)=O (stereo partly drawn) [Compound 4, 3-(7-(3-((2-(2,6-Dioxopiperidin-3-yl)-1,3-dioxoisoindolin-4-yl)amino)propoxy)-1-methyl-1H-benzo[d][1,2,3]triazol-5-yl)-3-(4-methyl-3-(((R)-4-methyl-1,1-dioxido-3,4-dihydro-2H-benzo[b][1,4,5]oxathiazepin-2-yl)methyl)phenyl)propanoic acid]
IC50 [2]: 0.267 µM
reduction in KEAP1 binding affinity compared to inhibitor 2 [2]: greater than 3 fold

SMILES: C[S+]([O-])CCCCN=C=S (stereo not shown) [sulforaphane, reference compound]
HO-1 protein expression [1]: but not HO-1
NQO1 protein expression [1]: upregulated

Source: article PMC9720105 (Redox Biology, 2022)
